Common to all, as to format: functional, cell-based
In test [1] the target is T1, Parathyroid hormone/parathyroid hormone-related peptide receptor (Homo sapiens) (UniProt Q03431).
T1 sequence (whole entry): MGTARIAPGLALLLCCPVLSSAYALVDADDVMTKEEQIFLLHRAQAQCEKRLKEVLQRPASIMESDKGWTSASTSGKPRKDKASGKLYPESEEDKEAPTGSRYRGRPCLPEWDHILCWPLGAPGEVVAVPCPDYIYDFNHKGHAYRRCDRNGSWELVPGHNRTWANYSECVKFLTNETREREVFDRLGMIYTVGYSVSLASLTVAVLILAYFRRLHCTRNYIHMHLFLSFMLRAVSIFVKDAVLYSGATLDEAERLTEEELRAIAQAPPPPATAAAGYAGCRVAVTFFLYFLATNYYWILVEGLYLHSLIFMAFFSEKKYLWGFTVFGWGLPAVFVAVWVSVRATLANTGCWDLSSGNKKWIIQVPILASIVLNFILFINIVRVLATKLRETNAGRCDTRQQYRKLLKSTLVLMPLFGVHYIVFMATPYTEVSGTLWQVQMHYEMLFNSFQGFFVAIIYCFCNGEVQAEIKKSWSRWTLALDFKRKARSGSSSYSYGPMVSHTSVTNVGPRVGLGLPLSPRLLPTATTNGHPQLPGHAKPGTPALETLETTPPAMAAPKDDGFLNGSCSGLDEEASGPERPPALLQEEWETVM
Description: Agonist activity at extracellular domain truncate human PTH1 receptor expressed in GD5 cells assessed as induction of cAMP after 12 to 20 mins by luciferase reporter gene assay. The method, boiled down:
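HEK293-derived lines stably expressing Glosensor cAMP reporter plus full-length human PTHR1 (GP2.3) or ECD-truncated PTHR1 (GD5). Confluent monolayers preincubated at room temperature in CO2-independent medium with 0.5 mM D-luciferin until baseline stable (30 min), then varied agonist concentrations added. Maximal luminescence (12−20 min) used for sigmoidal variable-slope fits.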
(In a reporter assay the amount or activity of a reporter protein is the signal.)

Test [2] has as its target T2, Parathyroid hormone/parathyroid hormone-related peptide receptor (Homo sapiens, UniProt Q03431).
T2 sequence (Q03431 whole entry): T1 sequence (whole entry)
The experiment in a line: Agonist activity at human PTH1 receptor expressed in human GP2.3 cells assessed as induction of cAMP after 12 to 20 mins by luciferase reporter gene assay.

Test [3] concerns the target T1, Parathyroid hormone/parathyroid hormone-related peptide receptor (Homo sapiens). The experiment in a line: Agonist activity at human PTH1 receptor expressed in human GP2.3 cells assessed as induction of cAMP after 12 to 20 mins by luciferase reporter gene assay relative to PTH(1 to 34 residues)-NH2.

Activity calls are given as the source filed them. The rule behind the calls is not given here. Peptide text beside a SMILES is read from it. * marks the point of attachment. ACPC(1S,2S) = N[C@H]1CCC[C@@H]1C(=O)*

Regarding `CC[C@H](C)[C@H](NC(=O)[C@H](CCC(=O)O)NC(=O)[C@H](CO)NC(=O)[C@@H](NC(=O)[C@@H](N)CO)C(C)C)C(=O)N[C@@H](CCC(N)=O)C(=O)N[C@@H](CC(C)C)C(=O)N[C@H]1CCC[C@@H]1C(=O)N[C@@H](Cc1cnc[nH]1)C(=O)N[C@@H](CC(N)=O)C(=O)N[C@@H](CC(C)C)C(=O)NCC(=O)N[C@@H](CCCCN)C(=O)N[C@@H](Cc1cnc[nH]1)C(=O)N[C@@H](CC(C)C)C(=O)N[C@@H](CC(N)=O)C(=O)N[C@@H](CO)C(=O)N[C@@H](CCSC)C(=O)N[C@@H](CCC(=O)O)C(=O)N[C@@H](CCCNC(=N)N)C(=O)N[C@H](C(=O)N[C@@H](CCC(=O)O)C(=O)N[C@@H](Cc1c[nH]c2ccccc12)C(=O)N[C@@H](CC(C)C)C(=O)N[C@@H](CCCNC(=N)N)C(=O)N[C@@H](CCCCN)C(=O)N[C@@H](CCCCN)C(=O)N[C@@H](CC(C)C)C(=O)N[C@@H](CCC(N)=O)C(=O)N[C@@H](CC(=O)O)C(=O)N[C@H](C(=O)N[C@@H](Cc1cnc[nH]1)C(=O)N[C@@H](CC(N)=O)C(=O)N[C@@H](Cc1ccccc1)C(N)=O)C(C)C)C(C)C`, the result in test [1] was Active. In addition, in test [2] (read-out: EC50), the EC50 came to 9.74 nM. Moreover, the fold change (FC) in test [3] is 107.

In the case of `CC[C@H](C)[C@H](NC(=O)[C@H](CCC(=O)O)NC(=O)[C@H](CO)NC(=O)[C@@H](NC(=O)[C@H]1CCC[C@@H]1N)C(C)C)C(=O)N[C@@H](CCC(N)=O)C(=O)N[C@@H](CC(C)C)C(=O)N[C@@H](CCSC)C(=O)N[C@@H](Cc1cnc[nH]1)C(=O)N[C@@H](CC(N)=O)C(=O)N[C@@H](CC(C)C)C(=O)NCC(=O)N[C@@H](CCCCN)C(=O)N[C@@H](Cc1cnc[nH]1)C(=O)N[C@@H](CC(C)C)C(=O)N[C@@H](CC(N)=O)C(=O)N[C@@H](CO)C(=O)N[C@@H](CCSC)C(=O)N[C@@H](CCC(=O)O)C(=O)N[C@@H](CCCNC(=N)N)C(=O)N[C@H](C(=O)N[C@@H](CCC(=O)O)C(=O)N[C@@H](Cc1c[nH]c2ccccc12)C(=O)N[C@@H](CC(C)C)C(=O)N[C@@H](CCCNC(=N)N)C(=O)N[C@@H](CCCCN)C(=O)N[C@@H](CCCCN)C(=O)N[C@@H](CC(C)C)C(=O)N[C@@H](CCC(N)=O)C(=O)N[C@@H](CC(=O)O)C(=O)N[C@H](C(=O)N[C@@H](Cc1cnc[nH]1)C(=O)N[C@@H](CC(N)=O)C(=O)N[C@@H](Cc1ccccc1)C(N)=O)C(C)C)C(C)C` ({ACPC(1S,2S)}-VSEIQLMHNLGKHLNSMERVEWLRKKLQDVHNF-NH2), the outcome in test [1] was Active. In addition, in test [2] (read-out: EC50), the EC50 came out at 0.15 nM. For the same molecule, the fold change (FC) in test [3] worked out at 1.6.

In the case of `CC[C@H](C)[C@H](NC(=O)[C@H](CCC(=O)O)NC(=O)[C@H](CO)NC(=O)[C@@H](NC(=O)[C@@H](N)CO)C(C)C)C(=O)N[C@@H](CCC(N)=O)C(=O)N[C@@H](CC(C)C)C(=O)N[C@@H](CCSC)C(=O)N[C@H]1CNC[C@@H]1C(=O)N[C@@H](CC(N)=O)C(=O)N[C@@H](CC(C)C)C(=O)NCC(=O)N[C@@H](CCCCN)C(=O)N[C@@H](Cc1cnc[nH]1)C(=O)N[C@@H](CC(C)C)C(=O)N[C@@H](CC(N)=O)C(=O)N[C@@H](CO)C(=O)N[C@@H](CCSC)C(=O)N[C@@H](CCC(=O)O)C(=O)N[C@@H](CCCNC(=N)N)C(=O)N[C@H](C(=O)N[C@@H](CCC(=O)O)C(=O)N[C@@H](Cc1c[nH]c2ccccc12)C(=O)N[C@@H](CC(C)C)C(=O)N[C@@H](CCCNC(=N)N)C(=O)N[C@@H](CCCCN)C(=O)N[C@@H](CCCCN)C(=O)N[C@@H](CC(C)C)C(=O)N[C@@H](CCC(N)=O)C(=O)N[C@@H](CC(=O)O)C(=O)N[C@H](C(=O)N[C@@H](Cc1cnc[nH]1)C(=O)N[C@@H](CC(N)=O)C(=O)N[C@@H](Cc1ccccc1)C(N)=O)C(C)C)C(C)C`, in test [1], the result was Active. Further, in test [2], the concentration giving a half-maximal response (EC50) entry is reported as “Not Active”.

On to `CC[C@H](C)[C@H](NC(=O)[C@H]1CCC[C@@H]1NC(=O)[C@H](CO)NC(=O)[C@@H](NC(=O)[C@@H](N)CO)C(C)C)C(=O)N[C@@H](CCC(N)=O)C(=O)N[C@@H](CC(C)C)C(=O)N[C@@H](CCSC)C(=O)N[C@@H](Cc1cnc[nH]1)C(=O)N[C@@H](CC(N)=O)C(=O)N[C@@H](CC(C)C)C(=O)NCC(=O)N[C@@H](CCCCN)C(=O)N[C@@H](Cc1cnc[nH]1)C(=O)N[C@@H](CC(C)C)C(=O)N[C@@H](CC(N)=O)C(=O)N[C@@H](CO)C(=O)N[C@@H](CCSC)C(=O)N[C@@H](CCC(=O)O)C(=O)N[C@@H](CCCNC(=N)N)C(=O)N[C@H](C(=O)N[C@@H](CCC(=O)O)C(=O)N[C@@H](Cc1c[nH]c2ccccc12)C(=O)N[C@@H](CC(C)C)C(=O)N[C@@H](CCCNC(=N)N)C(=O)N[C@@H](CCCCN)C(=O)N[C@@H](CCCCN)C(=O)N[C@@H](CC(C)C)C(=O)N[C@@H](CCC(N)=O)C(=O)N[C@@H](CC(=O)O)C(=O)N[C@H](C(=O)N[C@@H](Cc1cnc[nH]1)C(=O)N[C@@H](CC(N)=O)C(=O)N[C@@H](Cc1ccccc1)C(N)=O)C(C)C)C(C)C`, for which, in test [1], the result was Active. The EC50 result in test [2] is “Not Active”.

`CC[C@H](C)[C@H](NC(=O)[C@H](CCC(=O)O)NC(=O)C[C@H](CO)NC(=O)[C@@H](NC(=O)[C@@H](N)CO)C(C)C)C(=O)N[C@@H](CCC(N)=O)C(=O)N[C@@H](CC(C)C)C(=O)N[C@@H](CCSC)C(=O)N[C@@H](Cc1cnc[nH]1)C(=O)N[C@@H](CC(N)=O)C(=O)N[C@@H](CC(C)C)C(=O)NCC(=O)N[C@@H](CCCCN)C(=O)N[C@@H](Cc1cnc[nH]1)C(=O)N[C@@H](CC(C)C)C(=O)N[C@@H](CC(N)=O)C(=O)N[C@@H](CO)C(=O)N[C@@H](CCSC)C(=O)N[C@@H](CCC(=O)O)C(=O)N[C@@H](CCCNC(=N)N)C(=O)N[C@H](C(=O)N[C@@H](CCC(=O)O)C(=O)N[C@@H](Cc1c[nH]c2ccccc12)C(=O)N[C@@H](CC(C)C)C(=O)N[C@@H](CCCNC(=N)N)C(=O)N[C@@H](CCCCN)C(=O)N[C@@H](CCCCN)C(=O)N[C@@H](CC(C)C)C(=O)N[C@@H](CCC(N)=O)C(=O)N[C@@H](CC(=O)O)C(=O)N[C@H](C(=O)N[C@@H](Cc1cnc[nH]1)C(=O)N[C@@H](CC(N)=O)C(=O)N[C@@H](Cc1ccccc1)C(N)=O)C(C)C)C(C)C`: the outcome in test [1] was Active. Also, in test [3], the fold change (FC) was 55.

Take `CC[C@H](C)[C@H](NC(=O)[C@H](CCC(=O)O)NC(=O)[C@H](CO)NC(=O)[C@@H](NC(=O)[C@@H](N)CO)C(C)C)C(=O)N[C@@H](CCC(N)=O)CC(=O)N[C@@H](CC(C)C)C(=O)N[C@@H](CCSC)C(=O)N[C@@H](Cc1cnc[nH]1)C(=O)N[C@@H](CC(N)=O)C(=O)N[C@@H](CC(C)C)C(=O)NCC(=O)N[C@@H](CCCCN)C(=O)N[C@@H](Cc1cnc[nH]1)C(=O)N[C@@H](CC(C)C)C(=O)N[C@@H](CC(N)=O)C(=O)N[C@@H](CO)C(=O)N[C@@H](CCSC)C(=O)N[C@@H](CCC(=O)O)C(=O)N[C@@H](CCCNC(=N)N)C(=O)N[C@H](C(=O)N[C@@H](CCC(=O)O)C(=O)N[C@@H](Cc1c[nH]c2ccccc12)C(=O)N[C@@H](CC(C)C)C(=O)N[C@@H](CCCNC(=N)N)C(=O)N[C@@H](CCCCN)C(=O)N[C@@H](CCCCN)C(=O)N[C@@H](CC(C)C)C(=O)N[C@@H](CCC(N)=O)C(=O)N[C@@H](CC(=O)O)C(=O)N[C@H](C(=O)N[C@@H](Cc1cnc[nH]1)C(=O)N[C@@H](CC(N)=O)C(=O)N[C@@H](Cc1ccccc1)C(N)=O)C(C)C)C(C)C`: the outcome in test [1] was Active. The fold change (FC) in test [3] was determined as 160.

For orientation: EC50 means the concentration giving half of the maximal effect.

These data come from ChEMBL document CHEMBL4024754, “Development of Potent, Protease-Resistant Agonists of the Parathyroid Hormone Receptor with Broad β Residue Distribution” (J Med Chem, 2017).
